# The source made the active and inactive calls. No cut-off for these calls is given here.
# Experiments:
# [1] = biological target: T1, Granzyme K (Rattus norvegicus) (UniProt P49864); test: Compound was evaluated to inhibit rat granzyme K; No inhibition
# T1 sequence (whole entry): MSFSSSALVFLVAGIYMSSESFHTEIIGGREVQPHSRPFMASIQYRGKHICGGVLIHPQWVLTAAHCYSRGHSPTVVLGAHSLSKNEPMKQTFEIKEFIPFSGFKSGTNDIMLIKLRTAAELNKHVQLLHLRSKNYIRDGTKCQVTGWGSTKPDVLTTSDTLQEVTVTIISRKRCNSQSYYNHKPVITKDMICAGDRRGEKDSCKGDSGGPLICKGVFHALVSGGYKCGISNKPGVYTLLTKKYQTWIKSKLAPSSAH
# Outline: (§1)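 Native rat granzyme K, purified by size-exclusion in 1 M NaCl then MonoS cation exchange. Incubated with inhibitor (1.0–450 μM) at 25 °C in 0.1 M Hepes, 0.01 M CaCl2, pH 7.5 (7.1% DMSO). Timed aliquots were read for residual activity on Cbz-Arg-SBzl with DTNB at 405 nm. k_obs came from ln vt/vo vs time, one or two per inhibitor. For no-inhibition lines, none was seen after 25 min.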
# [2] = biological target: T2, Serine protease 1 (Bos taurus) (UniProt P00760); test: Inhibition of bovine trypsin
# T2 sequence (whole entry): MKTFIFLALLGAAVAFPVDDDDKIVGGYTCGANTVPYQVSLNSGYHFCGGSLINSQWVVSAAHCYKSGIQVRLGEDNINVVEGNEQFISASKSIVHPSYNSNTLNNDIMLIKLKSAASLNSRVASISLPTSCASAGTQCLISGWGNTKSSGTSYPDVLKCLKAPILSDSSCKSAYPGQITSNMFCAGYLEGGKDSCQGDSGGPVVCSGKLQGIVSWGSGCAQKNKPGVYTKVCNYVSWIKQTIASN
# Outline: (§2)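 Irreversible inhibition assayed by incubation at 25 °C in 0.1 M Hepes, 0.01 M CaCl2, pH 7.5 (2% DMSO), inhibitor 1.0–450 μM. Timed aliquots were read for residual activity on Cbz-Arg-SBzl with DTNB at 410 nm. Pseudo-first-order k_obs came from ln vt/vo vs time, using 5–10 points over 2–3 half-lives, three k_obs per inhibitor. DMSO-only controls were run. For no-inhibition lines, none was seen after 25 min.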
# Tryptase (Homo sapiens) [3] = biological target: T3, Tryptase (Homo sapiens) (UniProt Q9BZJ3+Q15661+Q9NRR2); test: Inhibition of mast cell tryptase; format: protein assay
# Outline: (§3)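 Human lung mast cell tryptase, high-molecular-weight form, heparin-free, active sites titrated with MUGB. Incubated with inhibitor at 25 °C in 0.1 M Hepes, 10% glycerol, 10 mM heparin, pH 7.5 (7.1% DMSO). […] DMSO controls were run.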
# [4] = biological target: T4, Granzyme A (Homo sapiens) (UniProt P12544); test: Inhibition of human granzyme A
# T4 sequence (whole entry): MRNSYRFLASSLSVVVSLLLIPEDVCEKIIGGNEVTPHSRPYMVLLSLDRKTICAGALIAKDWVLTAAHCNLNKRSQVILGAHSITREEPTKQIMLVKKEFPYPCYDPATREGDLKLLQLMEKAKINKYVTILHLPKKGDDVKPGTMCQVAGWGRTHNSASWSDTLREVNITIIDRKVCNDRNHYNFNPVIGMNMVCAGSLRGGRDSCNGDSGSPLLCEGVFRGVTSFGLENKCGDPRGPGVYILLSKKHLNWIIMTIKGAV
# Outline: (§4)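 Recombinant human and rat granzyme A, incubated with inhibitor (1.0–450 μM) at 25 °C in 0.1 M Hepes, 0.01 M CaCl2, pH 7.5 (7.6% DMSO). Timed aliquots were read for residual activity on Cbz-Arg-SBzl with DTNB at 405 nm. k_obs came from ln vt/vo vs time over 5–10 points and 2–3 half-lives, two k_obs per inhibitor. DMSO controls were run.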
# [5] = biological target: T5, Granzyme A (Rattus norvegicus) (UniProt Q8CJF4); test: Inhibition of rat granzyme A.; outline: as §4
# T5 sequence (whole entry): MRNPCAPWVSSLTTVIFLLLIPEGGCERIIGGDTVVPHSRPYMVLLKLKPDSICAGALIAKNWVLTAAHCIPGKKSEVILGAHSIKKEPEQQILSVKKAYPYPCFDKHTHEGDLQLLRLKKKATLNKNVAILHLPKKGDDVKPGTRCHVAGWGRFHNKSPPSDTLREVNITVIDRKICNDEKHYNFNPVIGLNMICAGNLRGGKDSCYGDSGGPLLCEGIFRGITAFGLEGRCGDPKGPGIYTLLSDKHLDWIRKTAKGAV
# Tryptase (Homo sapiens) [6] = biological target: T3, Tryptase (Homo sapiens); test: Compound was evaluated to inhibit mast cell tryptase.; format: protein assay; conditions: concentration not given here; outline: as §3
# [7] = biological target: T1, Granzyme K (Rattus norvegicus); test: Inhibition of rat granzyme K; outline: as §1
# [8] = biological target: T1, Granzyme K (Rattus norvegicus); test: Compound was evaluated to inhibit rat granzyme K;No inhibition; outline: as §1
# Tryptase (Homo sapiens) [9] = biological target: T3, Tryptase (Homo sapiens); test: Compound was evaluated to inhibit mast cell tryptase; No inhibition; format: protein assay; outline: as §3
# [10] = biological target: T2, Serine protease 1 (Bos taurus); test: Compound was evaluated to inhibit bovine trypsin; No inhibition; outline: as §2
SMILES,K obs / 1 [1],K obs / 1 [2],kobs/[I] (second-order inhibition rate constant) (Tryptase (Homo sapiens) [3]),kobs/[I] (second-order inactivation rate constant) [4],K obs / 1 [5],inhibition (Tryptase (Homo sapiens) [6]),kobs/[I] (second-order inactivation rate constant) [7],K obs / 1 [8],K obs / 1 (Tryptase (Homo sapiens) [9]),K obs / 1 [10]
NC(N)c1ccc(C(NS(=O)(=O)c2cccc3ccccc23)P(=O)(Oc2ccccc2)Oc2ccccc2)cc1 (stereo not given),inactive,170 M⁻¹ s⁻¹,10 M⁻¹ s⁻¹,330 M⁻¹ s⁻¹,30 M⁻¹ s⁻¹,–,–,–,–,–
N=C(N)c1ccc(C(NC(=O)[C@H](Cc2ccccc2)NC(=O)OCc2ccccc2)P(=O)(Oc2ccccc2)Oc2ccccc2)cc1 (stereo not given in full),–,17 M⁻¹ s⁻¹,–,14 M⁻¹ s⁻¹,8 M⁻¹ s⁻¹,5%,13 M⁻¹ s⁻¹,–,–,–
N=C(N)c1ccc(C(NC(=O)[C@@H]2CCCN2C(=O)c2cccc(Oc3ccccc3)c2)P(=O)(Oc2ccccc2)Oc2ccccc2)cc1 (stereo not given in full),inactive,4080 M⁻¹ s⁻¹,–,330 M⁻¹ s⁻¹,–,7%,–,–,–,–
C[C@H](NC(=O)OCc1ccccc1)C(=O)NC(c1ccc(C(N)N)cc1)P(=O)(Oc1ccccc1)Oc1ccccc1 (stereo not given in full),inactive,1850 M⁻¹ s⁻¹,0.8 M⁻¹ s⁻¹,1670 M⁻¹ s⁻¹,1270 M⁻¹ s⁻¹,–,–,–,–,–
CC(C)C[C@H](NC(=O)OCc1ccccc1)C(=O)NC(c1ccc(C(=N)N)cc1)P(=O)(Oc1ccccc1)Oc1ccccc1 (stereo not given in full),–,50 M⁻¹ s⁻¹,0.3 M⁻¹ s⁻¹,6.3 M⁻¹ s⁻¹,–,–,–,inactive,–,–
NCCCC(NC(=O)OCc1ccccc1)P(=O)(Oc1ccccc1)Oc1ccccc1 (stereo not given),inactive,–,–,0.6 M⁻¹ s⁻¹,–,–,–,–,inactive,inactive
C[C@H](NC(=O)[C@@H](CCCCN)NC(=O)OCc1ccccc1)C(=O)NC(c1ccc(C(N)N)cc1)P(=O)(Oc1ccccc1)Oc1ccccc1 (stereo not given in full),inactive,3140 M⁻¹ s⁻¹,2 M⁻¹ s⁻¹,90 M⁻¹ s⁻¹,–,–,–,–,–,–
C[C@H](NC(=O)[C@@H](CCCCNC(=O)OC(C)(C)C)NC(=O)OCc1ccccc1)C(=O)NC(c1ccc(C(N)N)cc1)P(=O)(Oc1ccccc1)Oc1ccccc1 (stereo not given in full),inactive,3100 M⁻¹ s⁻¹,8.5 M⁻¹ s⁻¹,110 M⁻¹ s⁻¹,–,–,–,–,–,–
N=C(N)c1ccc(C(NC(=O)/C=C/c2cccnc2)P(=O)(Oc2ccccc2)Oc2ccccc2)cc1 (stereo not given),–,–,–,5 M⁻¹ s⁻¹,1 M⁻¹ s⁻¹,–,3 M⁻¹ s⁻¹,–,inactive,inactive

# Reference: ChEMBL document CHEMBL1131259, “Synthesis and evaluation of diphenyl phosphonate esters as inhibitors of the trypsin-like granzymes A and K and mast cell tryptase” (J Med Chem, 1998)
